In ChEMBL document CHEMBL1145648, “Antibacterial activity in serum of the 3,5-diamino-piperidine translation inhibitors” (Bioorg Med Chem Lett, 2008):
In brackets after ≈: the same amount, converted by molar mass.

Experiments:
Type in all cases: functional
Pseudomonas aeruginosa [1] = test: Antibacterial activity against Pseudomonas aeruginosa ATCC 27853 by microdilution method
Outline: (§1)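 MIC (µg/ml) by broth microdilution in Mueller Hinton medium per NCCLS guidance; E. coli ATCC 25922 and P. aeruginosa ATCC 27853.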

Escherichia coli [2] = test: Inhibition of transcription-translation activity in Escherichia coli
Outline: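 Coupled in vitro transcription–translation using E. coli extracts; IC50 in µM.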

Escherichia coli [3] = test: Antibacterial activity against Escherichia coli ATCC 25922 by microdilution method; outline: as §1
Pseudomonas aeruginosa [4] = test: Antibacterial activity against Pseudomonas aeruginosa by agar dilution method
Outline: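 Agar dilution susceptibility testing on Mueller Hinton agar, performed by Fujisawa Pharmaceuticals; MIC50/80/90 denote concentration inhibiting that percent of isolates.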

Escherichia coli [5] = test: Antibacterial activity against Escherichia coli ATCC 25922 by microdilution method in presence of serum
Outline: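 Broth microdilution in MH medium per NCCLS, run with and without 50% mouse serum; MIC (µg/ml) in serum reported as fold shift relative to serum-free MIC; strains E. coli ATCC 25922 and P. aeruginosa ATCC 27853.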

Compound	MIC (Pseudomonas aeruginosa [1]) [µg/mL]	IC50 (Escherichia coli [2]) [µM]	MIC (Escherichia coli [3]) [µg/mL]	MIC50 (Pseudomonas aeruginosa [4]) [µg/mL]	MIC80 (Pseudomonas aeruginosa [4]) [µg/mL]	MIC90 (Pseudomonas aeruginosa [4]) [µg/mL]	Fold change (Escherichia coli [5])
Cl.N[C@@H]1C[C@H](N)CN(c2cc(Nc3ccc(NC(=O)c4ccc5ccccc5c4O)cc3)nc(N3C[C@H](N)C[C@H](N)C3)c2)C1	≤ 0.5	16	2	–	–	–	–
CCn1cc(C(=O)Nc2ccc(Nc3nc(N4C[C@H](N)C[C@H](N)C4)nc(N4C[C@H](N)C[C@H](N)C4)n3)cc2)c(=O)c2cc3c(cc21)OCO3.Cl	1	3	1	–	–	–	–
CCN1CCN(C(=O)N[C@@H](C(=O)N[C@@H]2C(=O)N3[C@@H]2SC(C)(C)[C@@H]3C(=O)O)c2ccccc2)C(=O)C1=O [PIPERACILLIN]	–	–	–	8 (≈ 15.5 µM)	32 (≈ 61.8 µM)	64 (≈ 124 µM)	–
Cl.N[C@@H]1C[C@H](N)CN(c2nc(Nc3ccc(NC(=O)c4ncccc4O)c(O)c3)nc(N3C[C@H](N)C[C@H](N)C3)n2)C1	4	10	8	–	–	–	–
Cl.N[C@@H]1C[C@H](N)CN(c2nc(Nc3ccc(NC(=O)c4ccc5ccccc5c4)cc3)nc(N3C[C@H](N)C[C@H](N)C3)n2)C1	≤ 0.5	24	1	–	–	–	–
Cl.N[C@@H]1C[C@H](N)CN(c2nc(N3C[C@H](N)C[C@H](N)C3)c3[nH]c(Nc4ccc(NC(=O)c5ccc6cccnc6c5O)cc4)nc3n2)C1	16	0.4	8	–	–	–	–
CCN1CCN(c2cc3c(cc2F)c(=O)c(C(=O)Nc2ccc(Nc4nc(N5C[C@H](N)C[C@H](N)C5)nc(N5C[C@H](N)C[C@H](N)C5)n4)cc2)cn3C2CC2)CC1.Cl	2	1.3	≤ 0.5	–	–	–	–
Cl.N[C@@H]1C[C@H](N)CN(c2nc(Nc3ccc(NC(=O)c4cnc5ccccc5c4O)c(O)c3)nc(N3C[C@H](N)C[C@H](N)C3)n2)C1	1	5	1	–	–	–	–
Cl.N[C@@H]1C[C@H](N)CN(c2nc(Nc3ccc(NC(=O)c4cnc5ccccc5c4O)cc3)nc(N3C[C@H](N)C[C@H](N)C3)n2)C1	1	5	4	–	–	–	–
CC(C)(O/N=C(\C(=O)N[C@@H]1C(=O)N2C(C(=O)[O-])=C(C[n+]3ccccc3)CS[C@H]12)c1csc(N)n1)C(=O)O [CEFTAZIDIME]	–	–	–	2 (≈ 3.66 µM)	8 (≈ 14.6 µM)	16 (≈ 29.3 µM)	–
Cl.N[C@@H]1C[C@H](N)CN(c2nc(N3C[C@H](N)C[C@H](N)C3)c(Cl)c(Nc3ccc(NC(=O)C4=CN(C5CC5)C5C=C(N6CCNCC6)C(F)=CC5C4=O)cc3)c2Cl)C1 (stereo not given in full)	8	0.8	8	–	–	–	–
Cl.N[C@@H]1C[C@H](N)CN(c2nc(Nc3ccc(NC(=O)c4ccccc4O)c(O)c3)nc(N3C[C@H](N)C[C@H](N)C3)n2)C1	2	11	4	–	–	–	–
C[C@@H](O)[C@H]1C(=O)N2C(C(=O)O)=C(SCCNC=N)C[C@H]12 [IMIPENEM ANHYDROUS]	–	–	–	2 (≈ 6.68 µM)	16 (≈ 53.4 µM)	16 (≈ 53.4 µM)	–
Cl.N[C@@H]1C[C@H](N)CN(c2nc(Nc3ccc(NC(=O)c4ccc5ccccc5c4O)cc3)nc(N3C[C@H](N)C[C@H](N)C3)n2)C1	≤ 0.5	24	1	–	–	–	–
Cl.N[C@@H]1C[C@H](N)CN(c2nc(N3C[C@H](N)C[C@H](N)C3)c(Cl)c(Nc3ccc(NC(=O)c4ccc5ccccc5c4O)cc3)c2Cl)C1	1	14	2	–	–	–	–
O=C(N[C@H](CO)[C@H](O)c1ccc([N+](=O)[O-])cc1)C(Cl)Cl [CHLORAMPHENICOL]	–	–	–	> 128	> 128	> 128	–
Cl.N[C@@H]1C[C@H](N)CN(c2nc(N3C[C@H](N)C[C@H](N)C3)c3[nH]c(Nc4ccc(NC(=O)c5cnc6ccccc6c5O)cc4)nc3n2)C1	1	–	1	–	–	–	–
CCn1cc(C(=O)Nc2ccc(Nc3nc(N4C[C@H](N)C[C@H](N)C4)nc(N4C[C@H](N)C[C@H](N)C4)n3)cc2)c(=O)c2cnc(N3CCNCC3)nc21.Cl	1	0.9	32	–	–	–	–

Compound	MIC (Pseudomonas aeruginosa [1]) [µg/mL]	IC50 (Escherichia coli [2]) [µM]	MIC (Escherichia coli [3]) [µg/mL]	MIC50 (Pseudomonas aeruginosa [4]) [µg/mL]	MIC80 (Pseudomonas aeruginosa [4]) [µg/mL]	MIC90 (Pseudomonas aeruginosa [4]) [µg/mL]	Fold change (Escherichia coli [5])
NCC[C@H](O)C(=O)N[C@@H]1C[C@H](N)[C@@H](O[C@H]2O[C@H](CN)[C@@H](O)[C@H](O)[C@H]2O)[C@H](O)[C@H]1O[C@H]1O[C@H](CO)[C@@H](O)[C@H](N)[C@H]1O [AMIKACIN]	–	–	–	4 (≈ 6.83 µM)	8 (≈ 13.7 µM)	32 (≈ 54.6 µM)	–
Cl.N[C@@H]1C[C@H](N)CN(c2cc(Nc3ccc(NC(=O)c4cnc5ccccc5c4O)cc3)cc(N3C[C@H](N)C[C@H](N)C3)n2)C1	≤ 0.5	2.2	≥ 64	–	–	–	–
CN(C)[C@@H]1C(O)=C(C(N)=O)C(=O)[C@@]2(O)C(O)=C3C(=O)c4c(O)cccc4[C@@](C)(O)[C@H]3C[C@@H]12 [TETRACYCLINE]	–	–	–	32 (≈ 72 µM)	64 (≈ 144 µM)	64 (≈ 144 µM)	–
Cl.N[C@@H]1C[C@H](N)CN(c2nc3nc(Nc4ccc(NC(=O)c5ccc6ccccc6c5O)cc4)nc(N4C[C@H](N)C[C@H](N)C4)c3[nH]2)C1	2	18	1	–	–	–	–
CC1COc2c(N3CCNCC3)c(F)cc3c(=O)c(C(=O)Nc4ccc(Nc5nc(N6C[C@H](N)C[C@H](N)C6)nc(N6C[C@H](N)C[C@H](N)C6)n5)cc4)cn1c23.Cl (stereo not given in full)	8	1	16	–	–	–	–
Cl.N[C@@H]1C[C@H](N)CN(c2nc(Nc3ccc(NC(=O)c4cn(C5CC5)c5cc(N6CCNCC6)c(F)cc5c4=O)cc3)nc(N3C[C@H](N)C[C@H](N)C3)n2)C1	2	0.4	64	–	–	–	–
Cl.N[C@@H]1C[C@H](N)CN(c2cc(Nc3ccc(NC(=O)c4ccc5ccccc5c4O)cc3)cc(N3C[C@H](N)C[C@H](N)C3)c2)C1	2	12	2	–	–	–	–
Cl.N[C@@H]1C[C@H](N)CN(c2nc(Nc3ccc(NC(=O)c4cccnc4O)c(O)c3)nc(N3C[C@H](N)C[C@H](N)C3)n2)C1	≤ 0.5	4	8	–	–	–	–
Cl.N[C@@H]1C[C@H](N)CN(c2cc(Nc3ccc(NC(=O)c4ccc5ccccc5c4O)cc3)cc(N3C[C@H](N)C[C@H](N)C3)n2)C1	1	26	2	–	–	–	–
CCn1cc(C(=O)Nc2ccc(Nc3nc(N4C[C@H](N)C[C@H](N)C4)nc(N4C[C@H](N)C[C@H](N)C4)n3)cc2)c(=O)c2cc(F)c(N3CCNCC3)cc21.Cl	1	2	≤ 0.5	–	–	–	–
Cl.N[C@@H]1C[C@H](N)CN(c2nc(Nc3ccc(NC(=O)c4cc(Cl)ccc4O)c(O)c3)nc(N3C[C@H](N)C[C@H](N)C3)n2)C1	1	9	4	–	–	–	–
CCn1cc(C(=O)Nc2ccc(Nc3nc(N4C[C@H](N)C[C@H](N)C4)nc(N4C[C@H](N)C[C@H](N)C4)n3)cc2)c(=O)c2ccc(C)nc21.Cl	2	2	4	–	–	–	–
Cl.N[C@@H]1C[C@H](N)CN(c2nc(Nc3ccc(NC(=O)c4cnc5ccccc5c4O)c(Cl)c3)nc(N3C[C@H](N)C[C@H](N)C3)n2)C1	1	24	4	–	–	–	–
Cl.N[C@@H]1C[C@H](N)CN(c2cc(Nc3ccc(NC(=O)c4ccc5ccccc5c4O)cc3)nc(N3C[C@H](N)C[C@H](N)C3)n2)C1	8	18	≤ 0.5	–	–	–	–
CCn1cc(C(=O)O)c(=O)c2ccc(C)nc21 [NALIDIXIC ACID]	–	> 100	–	–	–	–	–
Cl.N[C@@H]1C[C@H](N)CN(c2nc(Nc3ccc(NC(=O)c4ccc(Cl)cc4)c(O)c3)nc(N3C[C@H](N)C[C@H](N)C3)n2)C1	–	–	–	4	4	8	–
Cl.N[C@@H]1C[C@H](N)CN(c2nc(Nc3ccc(NC(=O)c4cc(Cl)cnc4O)c(O)c3)nc(N3C[C@H](N)C[C@H](N)C3)n2)C1	≤ 0.5	3	4	–	–	–	2
Cl.N[C@@H]1C[C@H](N)CN(c2nc(Nc3ccc(NC(=O)c4ccc5cccnc5c4O)cc3)nc(N3C[C@H](N)C[C@H](N)C3)n2)C1	2	–	4	–	–	–	–
